Laboratory results reported in ChEMBL document CHEMBL2062426 (J Med Chem, 2012).

How the values were obtained:
[1] = Metabolic stability in iv dosed ICR CD1 mouse urine assessed as compound remaining after 30 mins by gamma-counting based HPLC analysis; format: ADME, organism-based; settings: in vivo, 0.5 h
Method in brief: (§1)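 Three 10-month-old female ICR (CD1) mice received about 11.1 MBq tracer by tail vein and were killed 30 min pi. Plasma was taken from blood by centrifugation, and urine was collected. Muscle, kidney and liver were homogenized in 1% SDS/PBS and extracted with acetonitrile/acetic acid. Supernatants were γ-counted, %ID/g was computed against a dose aliquot, and samples were run on C18 radio-HPLC with an acetonitrile/water gradient in 0.05% TFA.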

Plasma [2] = experiment: Drug metabolism in iv dosed ICR CD1 mouse plasma assessed as radiometabolite 4 level after 30 mins by gamma-counting based HPLC analysis; format: ADME, organism-based; settings: in vivo, 0.5 h; method in brief: as §1
Muscle tissue [3] = experiment: Drug metabolism in iv dosed ICR CD1 mouse muscle assessed as radiometabolite 1 level after 30 mins by gamma-counting based HPLC analysis; format: ADME, organism-based; settings: in vivo, 0.5 h; method in brief: as §1
Liver [4] = experiment: Drug metabolism in iv dosed ICR CD1 mouse liver assessed as radiometabolite 3 level after 30 mins by gamma-counting based HPLC analysis; format: ADME, organism-based; settings: in vivo, 0.5 h; method in brief: as §1
Muscle tissue [5] = experiment: Drug uptake in C57/Bl6 mouse muscle at 250 kBq/g bodyweight, iv administered as bolus dose up to 120 mins by PET scanning; format: ADME, organism-based; settings: in vivo, 2 h
Method in brief: (§2)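 Adult C57/Bl6 mice given the 18F tracer by intravenous injection. List-mode PET data acquired for 120 min on a high-resolution small-animal scanner and reconstructed into dynamic frames iteratively. Organ volumes of interest were drawn on co-registered CT. Uptake is counts per mL in the VOI divided by total counts in the mouse ×100 (% ID/mL).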

Kidney [6] = experiment: Drug metabolism in iv dosed ICR CD1 mouse kidney assessed as radiometabolite 3 level after 30 mins by gamma-counting based HPLC analysis; format: ADME, organism-based; settings: in vivo, 0.5 h; method in brief: as §1
[7] = Octanol-water partition coefficient, log D of the compound after 1 min by gamma-counting at pH 7.4; format: physicochemical
Method in brief: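 About 20 kBq of tracer was shaken for 1 min at room temperature in 0.5 mL PBS pH 7.4 with 0.5 mL 1-octanol, then centrifuged (3000 rpm, 2 min). Triplicate 100 μL samples of each phase were γ-counted. log D7.4 is log(cpm octanol/cpm PBS), from two independent experiments in triplicate, given as mean ± SD.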

Liver [8] = experiment: Drug metabolism in iv dosed ICR CD1 mouse liver assessed as radiometabolite 4 level after 30 mins by gamma-counting based HPLC analysis; format: ADME, organism-based; settings: in vivo, 0.5 h; method in brief: as §1
Muscle tissue [9] = experiment: Drug metabolism in iv dosed ICR CD1 mouse muscle assessed as radiometabolite 3 level after 30 mins by gamma-counting based HPLC analysis; format: ADME, organism-based; settings: in vivo, 0.5 h; method in brief: as §1
Liver [10] = experiment: Drug metabolism in iv dosed ICR CD1 mouse liver assessed as radiometabolite 1 level after 30 mins by gamma-counting based HPLC analysis; format: ADME, organism-based; settings: in vivo, 0.5 h; method in brief: as §1
Kidney [11] = experiment: Tmax in C57/Bl6 mouse kidney at 250 kBq/g bodyweight, iv administered as bolus dose by PET scanning; format: ADME, organism-based; settings: in vivo; method in brief: as §2
Mus musculus = experiment: Drug metabolism in C57/Bl6 mouse assessed as defluorination at 250 kBq/g bodyweight, iv administered as bolus dose up to 120 mins by PET scanning; format: ADME, organism-based; settings: in vivo, 2 h; method in brief: as §2
Brain = experiment: Drug uptake in C57/Bl6 mouse brain at 250 kBq/g bodyweight, iv administered as bolus dose up to 120 mins by PET scanning; format: ADME, organism-based; settings: in vivo, 2 h; method in brief: as §2
Serum [12] = experiment: Metabolic stability in human serum at 5 MBq up to 120 mins by radio-HPLC analysis; format: ADME, cell-free; settings: 2 h
Method in brief: (§3)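 The PBS-formulated 18F tracer (20 μL, 5 MBq) was added to 200 μL human serum and incubated at 37 °C. Samples of 20 μL were taken at 10, 20, 30, 60, 90 and 120 min, quenched in methanol/CH2Cl2 1:1 and centrifuged 2 min. The organic layer was analysed by radio-HPLC (C18; 30% CH3CN/0.1% TFA for 15 min, then gradient).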

[13] = Drug metabolism in iv dosed ICR CD1 mouse urine assessed as radiometabolite 3 level after 30 mins by gamma-counting based HPLC analysis; format: ADME, organism-based; settings: in vivo, 0.5 h; method in brief: as §1
Kidney [14] = experiment: Drug metabolism in iv dosed ICR CD1 mouse kidney assessed as radiometabolite 2 level after 30 mins by gamma-counting based HPLC analysis; format: ADME, organism-based; settings: in vivo, 0.5 h; method in brief: as §1
Kidney [15] = experiment: Metabolic stability in iv dosed ICR CD1 mouse kidney assessed as compound remaining after 30 mins by gamma-counting based HPLC analysis; format: ADME, organism-based; settings: in vivo, 0.5 h; method in brief: as §1
Plasma [16] = experiment: Drug metabolism in iv dosed ICR CD1 mouse plasma assessed as radiometabolite 1 level after 30 mins by gamma-counting based HPLC analysis; format: ADME, organism-based; settings: in vivo, 0.5 h; method in brief: as §1
Kidney [17] = experiment: Half life in C57/Bl6 mouse kidney at 250 kBq/g bodyweight, iv administered as bolus dose by PET scanning; format: ADME, organism-based; settings: in vivo; method in brief: as §2
[18] = Drug metabolism in iv dosed ICR CD1 mouse urine assessed as radiometabolite 4 level after 30 mins by gamma-counting based HPLC analysis; format: ADME, organism-based; settings: in vivo, 0.5 h; method in brief: as §1
Kidney [19] = experiment: Drug metabolism in iv dosed ICR CD1 mouse kidney assessed as radiometabolite 4 level after 30 mins by gamma-counting based HPLC analysis; format: ADME, organism-based; settings: in vivo, 0.5 h; method in brief: as §1
Liver [20] = experiment: Drug metabolism in iv dosed ICR CD1 mouse liver assessed as radiometabolite 2 level after 30 mins by gamma-counting based HPLC analysis; format: ADME, organism-based; settings: in vivo, 0.5 h; method in brief: as §1
[21] = Metabolic stability in iv dosed ICR CD1 mouse muscle assessed as compound remaining after 30 mins by gamma-counting based HPLC analysis; format: ADME, organism-based, Muscle tissue; settings: read-out: Stability; method in brief: as §1
Serum [22] = experiment: Drug metabolism in mouse serum at 5 MBq up to 120 mins by radio-HPLC analysis; format: ADME, cell-free; settings: 2 h
Method in brief: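 Serum stability was repeated in mouse blood serum at 37 °C, with analysis by radio-HPLC.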

[23] = Drug metabolism in iv dosed ICR CD1 mouse urine assessed as radiometabolite 1 level after 30 mins by gamma-counting based HPLC analysis; format: ADME, organism-based; settings: in vivo, 0.5 h; method in brief: as §1
Lung = experiment: Drug uptake in C57/Bl6 mouse lungs at 250 kBq/g bodyweight, iv administered as bolus dose up to 120 mins by PET scanning; format: ADME, organism-based; settings: in vivo, 2 h; method in brief: as §2
Muscle tissue [24] = experiment: Drug metabolism in iv dosed ICR CD1 mouse muscle assessed as radiometabolite 2 level after 30 mins by gamma-counting based HPLC analysis; format: ADME, organism-based; settings: in vivo, 0.5 h; method in brief: as §1
Plasma [25] = experiment: Drug metabolism in iv dosed ICR CD1 mouse plasma assessed as radiometabolite 3 level after 30 mins by gamma-counting based HPLC analysis; format: ADME, organism-based; settings: in vivo, 0.5 h; method in brief: as §1
Liver [26] = experiment: Tmax in C57/Bl6 mouse liver at 250 kBq/g bodyweight, iv administered as bolus dose by PET scanning; format: ADME, organism-based; settings: in vivo; method in brief: as §2
Liver [27] = experiment: Metabolic stability in iv dosed ICR CD1 mouse liver assessed as compound remaining after 30 mins by gamma-counting based HPLC analysis; format: ADME, organism-based; settings: in vivo, 0.5 h; method in brief: as §1
[28] = Drug metabolism in iv dosed ICR CD1 mouse urine assessed as radiometabolite 2 level after 30 mins by gamma-counting based HPLC analysis; format: ADME, organism-based; settings: in vivo, 0.5 h; method in brief: as §1
Liver [29] = experiment: Half life in C57/Bl6 mouse liver at 250 kBq/g bodyweight, iv administered as bolus dose by PET scanning; format: ADME, organism-based; settings: in vivo; method in brief: as §2
Serum [30] = experiment: Drug metabolism in human serum at 5 MBq up to 120 mins by radio-HPLC analysis; format: ADME, cell-free; settings: 2 h; method in brief: as §3
Plasma [31] = experiment: Metabolic stability in iv dosed ICR CD1 mouse plasma assessed as compound remaining after 30 mins by gamma-counting based HPLC analysis; format: ADME, organism-based; settings: in vivo, 0.5 h; method in brief: as §1
Plasma [32] = experiment: Drug metabolism in iv dosed ICR CD1 mouse plasma assessed as radiometabolite 2 level after 30 mins by gamma-counting based HPLC analysis; format: ADME, organism-based; settings: in vivo, 0.5 h; method in brief: as §1
[33] = Drug uptake in C57/Bl6 mouse myocardium at 250 kBq/g bodyweight, iv administered as bolus dose up to 120 mins by PET scanning; format: ADME, organism-based; settings: in vivo, 2 h; method in brief: as §2
Kidney [34] = experiment: Drug metabolism in iv dosed ICR CD1 mouse kidney assessed as radiometabolite 1 level after 30 mins by gamma-counting based HPLC analysis; format: ADME, organism-based; settings: in vivo, 0.5 h; method in brief: as §1
Muscle tissue [35] = experiment: Drug metabolism in iv dosed ICR CD1 mouse muscle assessed as radiometabolite 4 level after 30 mins by gamma-counting based HPLC analysis; format: ADME, organism-based; settings: in vivo, 0.5 h; method in brief: as §1

## COc1ccc(S(=O)(=O)N(Cc2cn(CC[18F])nn2)[C@@H](C(=O)NO)C(C)C)cc1
[1]
  Stability: 27.86 % ID/g
Plasma [2]
  Drug metabolism: 0 % ID/g
Muscle tissue [3]
  Drug metabolism: 0 % ID/g
Liver [4]
  Drug metabolism: 1.32 % ID/g
Muscle tissue [5]
  Drug uptake: Not Active
Kidney [6]
  Drug metabolism: 0.21 % ID/g
[7]
  logD at 1 min: 0.6
Liver [8]
  Drug metabolism: 0.78 % ID/g
Muscle tissue [9]
  Drug metabolism: 0 % ID/g
Liver [10]
  Drug metabolism: 0.12 % ID/g
Kidney [11]
  Tmax: 0.5 min
Mus musculus
  Drug metabolism: Not Active
Brain
  Drug uptake: Not Active
Serum [12]
  Stability: Stable
[13]
  Drug metabolism: 2.32 % ID/g
Kidney [14]
  Drug metabolism: 0 % ID/g
Kidney [15]
  Stability: 4.6 % ID/g
Plasma [16]
  Drug metabolism: 0.17 % ID/g
Kidney [17]
  t1/2: 13 min
[18]
  Drug metabolism: 0.33 % ID/g
Kidney [19]
  Drug metabolism: 0.1 % ID/g
Liver [20]
  Drug metabolism: 0 % ID/g
[21]
  tissue uptake at 0.5 h: 0.21 %ID/g
Serum [22]
  Drug metabolism: Not Active
[23]
  Drug metabolism: 2.32 % ID/g
Lung
  Drug uptake: Not Active
Muscle tissue [24]
  Drug metabolism: 0 % ID/g
Plasma [25]
  Drug metabolism: 0 % ID/g
Liver [26]
  Tmax: 4 min
Liver [27]
  Stability: 0.78 % ID/g
[28]
  Drug metabolism: 0.33 % ID/g
Liver [29]
  t1/2: 18 min
Serum [30]
  Drug metabolism: Not Active
Plasma [31]
  Stability: 0.29 % ID/g
Plasma [32]
  Drug metabolism: 0 % ID/g
[33]
  Drug uptake: Not Active
Kidney [34]
  Drug metabolism: 0.26 % ID/g
Muscle tissue [35]
  Drug metabolism: 0 % ID/g
